Source: PubChem (several laboratories)
Most compounds without a hit are left out; they make up all but 6.7% or so of the library.
T cruzi inh – T. cruzi replication inhibition; AID 1885; inhibition, % (no concentration beside the values); 1.4% of 300,000 active; T. cruzi beta-gal in NIH3T3, luminescence, 90 h;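 active = mean inhibition across valid replicates above about 55%, limit read from the data; inconclusive = mean below that limit but half or more replicates reach it; inactive = mean below it, under half of replicates reach it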;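 note: signal also drops with host cell toxicity which is not excluded here; 0% = plate median of DMSO wells and 100% = zero luminescence signal; higher percent means less beta-gal luminescence so fewer parasites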
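System: mouse NIH/3T3 fibroblasts infected with β-gal-expressing T. cruzi Tulahuen C4 / Input: NIH/3T3 cells, 5,000 per well / Buffer or medium: Low-serum DMEM with 2% FBS / Probe or stimulus: 5000 reporter trypomastigotes per well / Schedule: ≥90 h infection period, 3 h prior cell attachment / Measured by: GalScreen luminescence, 60 min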
Beta apoptosis – beta cell apoptosis inhibition. INS-1E cytokine-induced death, ATP luminescence, 48 h; percent of positive-control rescue, neutral wells zero. protection from apoptosis, % (test concentration not listed). 0.8% of 300,000 active. AID 435005;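 active = Every replicate reaches about 75%, or at least half do and their mean reaches it too, limit read from the data; inconclusive = At least half of replicates reach the limit but their mean does not; inactive = Under half of replicates reach the limit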;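 note: 0% = cytokine-treated negative control wells and 100% = positive control rescue; higher means more ATP so stronger rescue from cytokine killing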
CHOP inhibitor – blocks CHOP induction under ER stress; CHO-K1 CHOP-promoter luciferase, tunicamycin-induced, 15-18 h; inhibition, % at 10 µM; 3.8% of 220,000 active;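 active = compounds that reduced the stress-induced luciferase reporter signal by more than about 70% of percent inhibition, limit read from the data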;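 note: 0% = tunicamycin plus vehicle and 100% = wells without tunicamycin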
PREPL inhibitor – human PREPL enzyme inhibition. Q4J6C6. recombinant PREPL, fluorescence polarization activity-based probe. inhibition, % at 5.96 µM. 0.68% of 320,000 active. AID 2751; in the data active = inhibition above about 43%;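 note: 0% = enzyme with DMSO and 100% = wells lacking enzyme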
Target sequence (Q4J6C6 whole entry, looked up): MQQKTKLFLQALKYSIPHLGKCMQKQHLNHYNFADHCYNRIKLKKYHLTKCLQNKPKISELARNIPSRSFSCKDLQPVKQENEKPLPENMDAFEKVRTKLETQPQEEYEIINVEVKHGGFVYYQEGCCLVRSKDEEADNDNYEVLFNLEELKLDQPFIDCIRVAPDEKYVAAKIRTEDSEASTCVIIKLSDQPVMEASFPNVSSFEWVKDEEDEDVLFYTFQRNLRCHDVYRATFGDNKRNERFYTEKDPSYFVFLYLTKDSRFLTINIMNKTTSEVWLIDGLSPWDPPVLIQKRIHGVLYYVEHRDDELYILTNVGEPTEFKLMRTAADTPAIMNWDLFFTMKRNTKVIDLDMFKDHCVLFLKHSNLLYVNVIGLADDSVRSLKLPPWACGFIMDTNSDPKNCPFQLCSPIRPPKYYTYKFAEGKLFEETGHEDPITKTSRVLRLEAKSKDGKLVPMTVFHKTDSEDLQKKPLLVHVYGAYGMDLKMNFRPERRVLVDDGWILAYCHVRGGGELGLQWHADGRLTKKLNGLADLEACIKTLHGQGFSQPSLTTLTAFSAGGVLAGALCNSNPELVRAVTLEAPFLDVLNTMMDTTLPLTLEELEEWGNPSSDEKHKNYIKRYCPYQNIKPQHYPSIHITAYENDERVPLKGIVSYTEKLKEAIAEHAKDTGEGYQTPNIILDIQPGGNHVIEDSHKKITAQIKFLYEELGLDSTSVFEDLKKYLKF
GRIN3A LBD mod – modulates the human NR3A ligand-binding domain; Tm shift relative to glycine control, % at 25 µM; AID 1259313; 2.5% of 340,000 active; NR3A LBD differential scanning fluorimetry, Tm shift; 0% = protein alone, 100% = glycine-bound protein;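 active = melting temperature shift of at least 10% of the positive control shift, at one fixed dose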
CSC inhib – cancer stem cell inhibition; cancer stem cell-like cells viability, luminescence; inhibition, % at 7.5 µM; 1.1% of 300,000 active; in the data active = inhibition above about 75%; inconclusive = no clear call, values can overlap the other calls; tested in HMLE shEcad cells
CHOP inh conf – confirmation of CHOP induction inhibitors; CHO-CHOP promoter luciferase reporter, tunicamycin-induced, luminescence; AID 504437; inhibition, % at 10 µM; 45% of 2,100 active; shares compounds with CHOP inhibitor;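 active = mean of three repeat readings of reporter signal inhibition above a set limit, cut at about 70% in these data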;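 note: 0% = tunicamycin plus vehicle and 100% = wells lacking tunicamycin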
* marks the source's active call; other numbers are inactive results; ? = inconclusive; / = not tested or not shown.

SMILES	T cruzi inh	Beta apoptosis	CHOP inhibitor	PREPL inhibitor	GRIN3A LBD mod	CSC inhib	CHOP inh conf
CC(C)C[C@H]1CNC(=S)N1CC1CCCN1C[C@H](Cc1ccc(O)cc1)N1C[C@H](Cc2ccccc2)N(CC2CCCCC2)C1=S (some centres undefined)	/	/	/	/	6.6	/	/
COc1cc(NC(=O)COc2ccccc2[N+](=O)[O-])ccc1NC(=O)c1cccs1	-13.6	/	103.6*	/	-0.9	/	104.8*
CCN(CC)CCNC(=O)c1cc(Nc2ccc(OC)c(OC)c2)nc2ccccc12	-8.6	2.2	/	42.3	-0.3	-6.6	/
COc1ccccc1C(=O)NCC(=O)NNc1ncnc(N)c1[N+](=O)[O-]	-3.0	-2.9	6.3	9.3	/	7.0	/
CCOc1ccc(OCCNC(=O)C(NC(=O)c2c(F)cccc2F)C(C)C)cc1 (centres undefined)	/	5.7	/	9.9	-0.2	-0.9	/
CCOCCCNc1c2c(nc3cc(-c4ccc(F)cc4)nn13)CCC2	7.3	-2.1	-3.0	18.4	1.3	-3.4	/
Cc1cc2c([nH]c3ccccc32)c2c1OC(C)(C)C=C2	0.3	/	98.2*	24.9	16.2*	12.0	97.3*
Cc1cc(C)c2sc(N(CCCN(C)C)C(=O)c3ccc(S(=O)(=O)N4CCc5ccccc5C4)cc3)nc2c1	46.6	/	/	4.4	/	14.2	/
COc1ccccc1Nc1nnc(SCC(=O)NC(=O)Nc2ccc3c(c2)OCCO3)s1	-16.3	-9.9	103.7*	-5.4	-5.7	-8.2	17.7
Cc1cc(/C=N/n2cnnc2)c(C)n1-c1ccc(OCc2ccc(Cl)cc2Cl)cc1	43.7	113.0*	107.6*	15.4	-3.9	103.1*	113.7*
CCc1ccc(Nc2cc(=O)n(C3CCCCC3)c(=O)[nH]2)cc1	9.8	11.9	105.5*	3.9	-36.1	-7.7	49.3
Oc1ccc(/C=N/N2CCN(C3c4ccccc4-c4ccccc43)CC2)c(O)c1	7.2	/	100.1*	-10.5	11.0*	-2.9	112.3*
Cc1ccc(N=Cc2cc3c(cc2O)OC(N)=C(C#N)C3c2ccccc2)cc1 (centres undefined)	6.5	-17.0	99.3*	0.1	12.1*	-1.4	81.7*
CCOc1cc(C(=O)CSc2nnc(CNc3ccc(Cl)cc3)o2)ccc1NC(=O)CC	-38.2	67.3	105.1*	-8.3	0.5	4.9	112.4*
Cc1occc1C(=O)N1CCCC(CCC(=O)NCc2ccc(F)c(F)c2)C1 (centres undefined)	-5.9	-3.0	20.4	-0.2	-1.5	-3.9	/
O=C(CSc1nnc(SCc2cccc3ccccc23)s1)N=Nc1c(O)[nH]c2ccccc12	/	-5.8	96.6*	5.9	/	38.3	15.3
CC(C)(C)N(Cc1ccccc1)C(=O)COC(=O)Cn1cnc2ccccc2c1=O	-1.2	5.6	-6.3	-1.2	1.3	-2.4	/
CCN1C/C(=C/c2ccc(OC)c(O)c2)C(=O)/C(=C/c2ccc(OC)c(O)c2)C1	51.3	96.9*	99.9*	9.5	-0.9	102.4*	96.8*
Cc1[nH]c2ccccc2c1C(=O)CSC(=S)N1CCCCC1	23.9	-2.2	29.1	-2.4	4.4	-8.4	/
CCCN(CC(=O)Nc1ccccc1C)C(=O)COc1c(C)cccc1C	/	-4.1	/	3.6	-1.5	/	/
O=S(=O)(/N=C(\Sc1ccccc1)c1ccccc1)c1ccc(Cl)cc1	4.6	-15.6	1.0	5.7	1.9	/	/
COc1ccc2c(c1)C(c1ccc(Cl)cc1)NC(=O)C2 (centres undefined)	0.9	-5.9	/	1.0	-5.1	5.4	/
CC(C)(C)c1ccc(OCC(=O)N/N=C/C2CC=CCC2)cc1 (centres undefined)	-13.3	-1.8	98.7*	2.5	-1.8	-1.9	98.6*
CCOc1cc(S(=O)(=O)Nc2cc(C)cc(C)c2)ccc1Cl	22.7	4.0	105.6*	0.9	11.0*	-2.5	116.7*
CC(C)(C)c1ccc(O)c(N=Cc2cc(Br)ccc2O)c1	-1.5	-5.3	98.5*	4.2	-2.6	42.4	112.0*
SMILES	T cruzi inh	Beta apoptosis	CHOP inhibitor	PREPL inhibitor	GRIN3A LBD mod	CSC inhib	CHOP inh conf
CN(C)c1ccc(Cl)cc1N	11.2	/	7.0	3.7	-0.1	-15.2	/
C[C@H]1CCC[C@@]2(O[C@H](CCO)C[C@H](O)[C@H]2O)O1	1.4	-10.7	/	5.6	0.1	/	/
C[C@H](NC(=O)c1nc[nH]c1C(=O)N[C@@H](Cc1ccccc1)C(=O)OC(C)(C)C)C(=O)OC(C)(C)C	24.5	-1.5	97.0*	13.6	-15.5	/	99.8*
CC(C)(C)C(=O)Nc1c2c(nn1-c1ccccc1)CSC2	5.7	3.2	/	5.5	0.9	-14.7	/
CCCCc1c(C)nn(-c2nnc3c4ccccc4n(C)c3n2)c1C	38.8	28.4	106.5*	-1.3	1.2	-10.0	38.5
CNC(=O)[C@H]1O[C@@H](n2cnc3c(NCc4cccc(I)c4)ncnc32)C(O)[C@H]1O (some centres undefined)	/	/	17.6	/	/	/	/
COCCn1c(SCC(=O)Nc2cccnc2Cl)nc2cc(Cl)ccc2c1=O	/	-2.8	/	12.4	-0.4	-3.2	/
CCc1ccc2c(c1)C(c1ccc([N+](=O)[O-])cc1)=NNC(c1ccc(C)cc1)=N2	7.6	10.0	97.2*	0.1	-3.4	1.5	83.0*
O=C(CSc1nnc(SCc2ccc(Cl)cc2)s1)N/N=C/c1c(Cl)cccc1Cl	20.5	-0.6	40.7	16.5	-4.2	43.6	/
COc1ccccc1-c1cc(C(F)(F)F)nc(S(=O)(=O)CCCC(=O)Nc2cc(C)on2)n1	6.3	6.6	107.9*	10.5	4.9	-1.8	124.7*
Cc1ccc(Cl)cc1N1CCN(C(=O)Cn2ncn3cccc3c2=O)CC1	14.0	-5.0	/	18.0	-2.5	9.8	/
Oc1ccc(C23CCCC2C2(CCCC2)c2ccc(O)cc2O3)c(O)c1 (centres undefined)	/	5.0	/	7.2	-15.5	/	/
Cc1cccc(OCc2n(CC(=O)OC3CC(C)CCC3C(C)C)c3ccccc3[n+]2C)c1 (centres undefined)	64.5*	106.3*	108.8*	13.1	-8.1	103.4*	77.7*
Oc1[nH]c2ccccc2c1N=Nc1ccc(F)cc1	0.2	-1.1	97.0*	13.6	0.4	6.6	59.2
COc1ccccc1-c1cn[nH]c1-c1ccc(OCc2ccc([N+](=O)[O-])cc2)cc1O	15.1	4.3	99.1*	16.0	4.2	17.8	-11.0
CCOc1ccc(CCNC(=O)CSc2cc(=O)n(C)c3cc(Cl)ccc23)cc1OCC	27.5	-8.2	11.1	-2.0	-1.1	-7.5	/
Cc1cccc(Oc2ccccc2NC(=O)c2cnccn2)c1	-0.9	-1.3	99.1*	-11.3	0.2	7.1	-15.8
Cc1ccc(-n2c(SCC(=O)O)nc3sc4c(c3c2=O)CCCC4)cc1	20.8	1.7	4.7	2.0	0.0	12.1	/
CC[C@]12c3[nH]c4ccc(Cl)cc4c3CCN1C(=O)[C@@H](CC(=O)NC/C=C(\C)CCC=C(C)C)C[C@@H]2C(=O)N1CCN(C(=O)C2CC2)CC1	/	/	/	/	1.6	/	/
O=C1CC(c2ccc(Cl)cc2)CC(=O)C1CS(=O)(=O)c1ccccc1 (centres undefined)	3.5	-8.2	14.0	8.9	-7.4	4.0	/
CC(C)Oc1ccc(CNC(=O)CC(c2ccccc2)c2cc(Cl)ccc2O)cc1 (centres undefined)	56.4*	15.2	97.5*	-6.8	9.5	97.2*	103.5*
COc1ccc(-c2cc(C(F)(F)F)n3nc(C(=O)Nc4cc(C)on4)cc3n2)cc1OC	/	1.7	34.3	-15.1	1.3	-10.7	/
O=C1CC(c2ccccc2Cl)CC(O)=C1C=Nc1ccccc1 (centres undefined)	-33.6	-17.1	102.7*	-4.3	0.7	6.8	103.8*
